The structures appear in SMILES notation.

In data set [1] the target is T1, Histone deacetylase 8 (Homo sapiens, UniProt Q9BY41).
T1 sequence (Q9BY41 whole entry): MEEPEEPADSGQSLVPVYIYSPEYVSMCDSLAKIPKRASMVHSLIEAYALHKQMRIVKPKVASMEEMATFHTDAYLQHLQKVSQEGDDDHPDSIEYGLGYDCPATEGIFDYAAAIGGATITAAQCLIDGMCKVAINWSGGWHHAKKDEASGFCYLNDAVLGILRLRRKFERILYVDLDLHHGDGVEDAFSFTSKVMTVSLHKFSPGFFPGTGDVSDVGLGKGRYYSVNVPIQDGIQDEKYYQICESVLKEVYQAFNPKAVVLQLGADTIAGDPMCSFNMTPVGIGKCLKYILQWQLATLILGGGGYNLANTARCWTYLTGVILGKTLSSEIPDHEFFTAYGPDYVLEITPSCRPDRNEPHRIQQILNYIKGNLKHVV
Briefly: Inhibition of human recombinant HDAC8 using H2N-Arg-His-Lys(Ac)-Lys(Ac)-AMC as substrate after 90 mins by fluorescence based micro plate assay.

The target in data set [2] is T2, Histone deacetylase 8 (Schistosoma mansoni, UniProt A5H660).
T2 sequence (A5H660 whole entry): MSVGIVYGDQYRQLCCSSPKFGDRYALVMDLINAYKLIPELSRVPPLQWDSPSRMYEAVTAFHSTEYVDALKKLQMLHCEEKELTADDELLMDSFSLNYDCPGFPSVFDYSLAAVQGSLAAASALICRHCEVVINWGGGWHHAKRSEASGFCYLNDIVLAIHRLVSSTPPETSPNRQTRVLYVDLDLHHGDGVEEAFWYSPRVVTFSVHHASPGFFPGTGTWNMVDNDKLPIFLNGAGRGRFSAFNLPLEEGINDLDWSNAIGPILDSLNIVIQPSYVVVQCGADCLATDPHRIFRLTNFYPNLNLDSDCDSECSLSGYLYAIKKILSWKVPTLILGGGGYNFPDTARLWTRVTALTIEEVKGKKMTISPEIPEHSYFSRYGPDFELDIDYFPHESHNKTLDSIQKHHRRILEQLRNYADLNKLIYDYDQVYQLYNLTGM
Briefly: Inhibition of Schistosoma mansoni HDAC8 using Fluor de Lys as substrate incubated for 90 mins by fluorescence method. Summed up:
(§1)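 Recombinant smHDAC8 or hHDAC8 (Romier lab) run to Fluor de Lys HDAC8 kit protocol. Substrate H2N-Arg-His-Lys(Ac)-Lys(Ac)-AMC at 50 μM with increasing inhibitor concentrations, 90 min at 37°C. Stop solution holding inhibitor plus trypsin, then 20 min at 37°C to release AMC. Fluorescence read at Ex 355/Em 460 nm.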

In data set [3] the target is T3, Histone deacetylase 8 (Homo sapiens) (UniProt Q9BY41).
T3 sequence (whole entry): T1 sequence (Q9BY41 whole entry)
Briefly: Inhibition of human recombinant HDAC8 at 1 uM using H2N-Arg-His-Lys(Ac)-Lys(Ac)-AMC as substrate after 90 mins by fluorescence based micro plate assay. Summed up: as §1

Data set [4] deals with HEK293. Briefly: Cytotoxicity against human HEK293 assessed as reduction in cell viability at 50 uM measured for 24 hrs by Alamar Blue assay. Type of data set: cell-based. The conditions noted are these: hek293, 24 h. In a few lines:
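HEK293 cells in DMEM with 10% FCS and 5 mM glutamine at 37°C, 5% CO2, seeded at 1.5×10^3 cells/well. Compounds added at 50 μM. AlamarBlue added after 24 h and incubated a further 21 h. Resorufin fluorescence read at Ex 530/Em 590 nm. Triplicates; daunorubicin positive control.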

The subject of data set [5] is Schistosoma mansoni. Briefly: Antischistosomal activity against Schistosoma mansoni schistosomula at 20 uM incubated for 48 hrs by Alamar Blue assay. Type of data set: functional. Summed up: (§2)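 S. mansoni newly transformed schistosomula from mechanically transformed cercariae, 100 NTS/well in Medium 199 with 10% FCS, penicillin, streptomycin and rifampicin. Pre-cultured 3 h at 37°C, 5% CO2. Compounds from 20 mM DMSO stocks, final 10 or 20 μM. Alamar Blue added after 48 h exposure, then 24 h more. Resorufin read at Ex 530/Em 590 nm. Live and ethanol-killed larvae as controls; triplicate wells, two biological replicates.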

In data set [6] the test system is Schistosoma mansoni. Briefly: Antischistosomal activity against Schistosoma mansoni schistosomula at 10 uM incubated for 48 hrs by Alamar Blue assay. Type of data set: functional. Summed up:
as §2

Regarding `COc1ccc(C(=O)NO)cc1NCc1cccc2c1oc1ccccc12`, the IC50 in data set [1] amounted to 860 nM; in data set [2] it was 450 nM.
In the case of `COc1ccc(C(=O)Nc2cc(C(=O)NO)ccc2OC)c(OC)c1`, the inhibition in data set [3] amounted to 63%. In addition, the Activity is on record as 88.4% in data set [4], 66.5% in data set [5] and 65.3% in data set [6]. In data set [2], half-maximal inhibition (IC50) was put at 2080 nM.
For the molecule `COc1ccc(C(=O)NO)cc1NC(=O)c1ccc2[nH]c3c(c2c1)CN(C)CC3.Cl`, the Activity in data set [4] was determined as 71.1%; in data set [5], 100%; in data set [6] it was 98%. The IC50 in data set [1] is 290 nM; in data set [2], 200 nM.
As to `O=C(NO)c1ccc(Cl)c(NC(=O)c2ccc(-c3ccc(F)cc3)cc2Cl)c1`, the inhibition in data set [3] is 25%. The Activity in data set [4] came to 82.2%; in data set [5] it was 56.6%; in data set [6], 63.4%. This molecule yielded an IC50 in data set [2] of 280 nM.
Consider `CCCOc1ccc(C(=O)Nc2cc(C(=O)NO)ccc2OC)cc1`, for which the inhibition in data set [3] turned out to be 66%. The Activity in data set [4] turned out to be 93.2%; in data set [5], 51.6%; in data set [6] it was 70.7%. For the same molecule, the midpoint of inhibition in data set [2], the IC50, lay at 730 nM.
Regarding `COc1ccc(C(=O)NO)cc1NC(=O)c1ccc(-c2ccc(F)cc2)cc1Cl`, in data set [3], the inhibition turned out to be 48%. Moreover, the Activity in data set [4] was determined as 83.5%; in data set [5], 60.5%; in data set [6], 74.6%. In addition, in data set [2], the IC50 is 320 nM.
Turning to `COc1ccc(C(=O)NO)cc1NC(=O)c1cccc2c1/C(=N/O)c1ccccc1-2`, the Activity in data set [4] was 76.6%; in data set [5], 96%; in data set [6], 98.5%. For the same molecule, the results for the IC50 in data set [1] and in data set [2] were 150 nM and 320 nM, respectively.
The matching figures for `COc1ccc(C(C)=O)cc1NC(=O)c1cc(C(=O)NO)ccc1C`: 94.8%, 69.5%, 75.2%, 90 nM and 180 nM.
On to `CCOc1ccc(C(C)=O)cc1NC(=O)c1cc(C(=O)NO)ccc1OC`, for which the inhibition in data set [3] was 61%. The results for the Activity in data set [4], in data set [5] and in data set [6] were 59.9%, 56.7% and 64.3%, respectively. This molecule also displayed an IC50 in data set [2] of 330 nM.
Take `COc1ccc(C(=O)NO)cc1C(=O)Nc1ccc2sccc2c1`: the Activity amounted to 95.6% in data set [4], 77.1% in data set [5] and 82.1% in data set [6]. The IC50 in data set [1] came out at 100 nM; in data set [2], 220 nM.
For `COc1ccc(C(C)=O)cc1NC(=O)c1cc(C(=O)NO)ccc1Cl`, in that order: 89.1%, 32.3%, 62.6%, 90 nM and 290 nM.
Take `CCOc1ccc(C(C)=O)cc1NC(=O)c1cc(C(=O)NO)ccc1C`: the Activity in data set [4] was 87.7%; in data set [5], 37%; in data set [6], 42.1%. For the same molecule, the IC50 in data set [1] worked out at 70 nM; in data set [2], 210 nM.
For `COc1ccc(C(=O)NO)cc1NC(=O)c1cccc(OCc2ccccc2)c1`, in data set [3], the inhibition was 59%. Besides, the values for the Activity in data set [4], in data set [5] and in data set [6] were 95.4%, 56.2% and 61%, respectively. The IC50 in data set [2] worked out at 610 nM.
For `Cc1ccc(C(=O)NO)cc1NC(=O)c1cccc(OCc2c(Cl)cccc2Cl)c1`, in that order: 34%, 66.6%, 22.3%, 38.4% and 520 nM.
Turning to `O=C(C1CCCCC1)N1CC(=O)N2CCc3ccccc3C2C1` (stereo not drawn) [PRAZIQUANTEL], the results for the Activity in data set [4], in data set [5] and in data set [6] were 99.3%, 88.9% and 92.1%, respectively.
On to `COc1ccc(C(=O)NO)cc1C(=O)Nc1ccc(Cl)cc1Cl`, for which the inhibition in data set [3] came to 31%. Further, the Activity in data set [4] is reported as 58.3%; in data set [5] it was 83.4%; in data set [6], 88.2%. The IC50 in data set [2] came to 180 nM.
For `Cc1ccc(C(=O)NO)cc1NC(=O)c1cccc(OCc2ccccc2)c1`, in that order: 60%, 81.4%, 46.5%, 67.3% and 450 nM.
The matching figures for `COc1ccc(C(=O)NO)cc1NC(=O)c1nc2ccccc2[nH]1`: 29%, 83.5%, 47.1%, 69.5% and 580 nM.
Take `COc1ccc(C(=O)NO)cc1NC(=O)c1cccc2cccnc12`: the Activity in data set [4] turned out to be 77%; in data set [5] it was 40%; in data set [6], 62%. Further, the IC50 in data set [1] is 180 nM; in data set [2] it was 330 nM.
On to `COc1ccc(C(=O)NO)cc1NC(=O)c1ccc(OC(C)C)cc1`, for which the Activity turned out to be 93.1% in data set [4], 56.2% in data set [5] and 72.6% in data set [6]. The molecule further gave an IC50 in data set [2] of 730 nM.
For `COc1ccc(C(=O)NO)cc1C(=O)Nc1ccc(Cl)cc1`, in that order: 27.5%, 59.2%, 77.3% and 310 nM.

The record behind these values is ChEMBL document CHEMBL4842354, “Synthesis, structure-activity relationships, cocrystallization and cellular characterization of novel smHDAC8 inhibitors for the treatment of schistosomiasis” (Eur J Med Chem, 2021).
